Results as given in ChEMBL document CHEMBL2062416, “Synthesis and biological evaluation of some novel 1-indanone thiazolylhydrazone derivatives as anti-Trypanosoma cruzi agents” (Eur J Med Chem, 2012).

Experiments:
Trypanosoma cruzi [1] = test: Trypanocidal activity against epimastigotes of Trypanosoma cruzi Tulahuen 2 assessed as inhibition of parasite growth after 4 days by trypan blue staining; assay type: functional, organism-based; conditions: Tulahuen 2, 96 h
How it was run: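 Epimastigotes (Tulahuen, Tul 2) from 5-day cultures grown at 28 °C in liver/infusion medium with hemin, started at 1.5–2.5×10^6 cells/mL, exposed 4 days to compounds (typically 1.50–15 or 0.5–2.5 µM), triplicate; benznidazole 2.50–15 µM positive control. Motile cells counted in Neubauer chamber; %I from density change versus untreated; IC50 by linear regression on log concentration.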

Trypanosoma cruzi [2] = test: Trypanocidal activity against bloodstream trypomastigotes of Trypanosoma cruzi infected in mouse blood assessed as lytic effect after 24 hrs; assay type: functional, organism-based
How it was run: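 Blood from infected CF1 mice (Tulahuen, Tul 2) diluted to 1.5×10^6 trypomastigotes/mL; compounds 0.30–350 µM, duplicates, 24 h. Live parasites counted in Neubauer chamber; %I = [1−CDt/CDc]×100 versus untreated. IC50 by linear regression of %I on log concentration. Means ± SD of three experiments.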

Vero = test: Cytotoxicity against african green monkey Vero cells up to 100 uM after 24 hrs by MTT assay; assay type: cell-based; conditions: chlorocebus sabaeus
How it was run: (§1)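 Vero cells grown in MEM or RPMI with 10% FBS, penicillin, streptomycin, glutamine; seeded at 9×10^5 cells/mL, compounds (12.5–200.0 µM) added after 48 h, 24 h exposure. PBS wash, MTT at 0.5 mg/mL final, 1 h 37 °C, formazan dissolved in DMSO, A570 with blank subtraction. Repeated at least three times, four samples per assay.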

[3] = target: Cruzipain (Trypanosoma cruzi) (UniProt P25779); test: Inhibition of epimastigotes of Trypanosoma cruzi cruzipain using Bz-Pro-Phe-Arg-pNA as substrate at 20 uM by spectrophotometric analysis
Sequence of Cruzipain (Trypanosoma cruzi) (P25779 123-467 limits assumed): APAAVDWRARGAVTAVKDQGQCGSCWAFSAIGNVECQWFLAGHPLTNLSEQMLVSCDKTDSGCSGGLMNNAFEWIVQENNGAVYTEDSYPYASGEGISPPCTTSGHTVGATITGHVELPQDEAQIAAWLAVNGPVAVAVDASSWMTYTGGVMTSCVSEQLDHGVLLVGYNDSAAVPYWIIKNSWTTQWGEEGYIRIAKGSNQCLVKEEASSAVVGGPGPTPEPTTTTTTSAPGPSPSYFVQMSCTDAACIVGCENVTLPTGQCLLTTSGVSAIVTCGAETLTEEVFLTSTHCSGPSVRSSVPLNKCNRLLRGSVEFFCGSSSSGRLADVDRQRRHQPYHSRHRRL
How it was run: (§2)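 Cruzipain purified from epimastigote cell-free extract by ConA-Sepharose affinity chromatography. 1 mL reaction: Tris-acetate pH 8.2 (50 µmol), 2-mercaptoethanol (10 µmol), Bz-Pro-Phe-Arg-pNA (0.3 µmol); followed at 410 nm. Compounds added in DMSO; vehicle controls with matching DMSO; E-64 reference inhibitor. Percent inhibition relative to enzyme without drug.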

[4] = target: Cruzipain (Trypanosoma cruzi) (UniProt P25779); test: Inhibition of epimastigotes of Trypanosoma cruzi cruzipain using Bz-Pro-Phe-Arg-pNA as substrate at 50 uM by spectrophotometric analysis; how it was run: as §2
[5] = target: Cruzipain (Trypanosoma cruzi) (UniProt P25779); test: Inhibition of epimastigotes of Trypanosoma cruzi cruzipain using Bz-Pro-Phe-Arg-pNA as substrate at 10 uM by spectrophotometric analysis; how it was run: as §2
Trypanosoma cruzi [6] = test: Trypanocidal activity against amastigotes of Trypanosoma cruzi expressing beta-galactosidase gene infected in mouse J774 cells assessed as inhibition of parasite growth after 7 days; assay type: functional, organism-based; conditions: J774, 168 h
How it was run: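 J774 macrophages, 5×10^3/well, infected with β-galactosidase-expressing blood trypomastigotes (clone C4) at 10:1 parasite:cell for 24 h, washed, then compounds (2–100 µM) in phenol red-free RPMI, duplicates, 7 days. Developed with 1% NP-40 and 100 µM CPRG, 4 h 37 °C, A570; uninfected ± compound wells correct colour. IC50 by linear regression of %I against log concentration.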

Trypanosoma cruzi [7] = test: Inhibition of ergosterol biosynthesis in epimastigotes of Trypanosoma cruzi assessed as ratio of squalene/ergosterol at 25 uM after 24 hrs by TLC analysis (reference value: 0.76); assay type: functional
[8] = Cytotoxicity against african green monkey Vero cells after 24 hrs by MTT assay; assay type: cell-based; conditions: chlorocebus sabaeus; how it was run: as §1

| Compound | IC50 (Trypanosoma cruzi [1]) [µM] | IC50 (Trypanosoma cruzi [2]) [µM] | Activity (Vero) | inhibition [3] [%] | inhibition [4] [%] | inhibition [5] [%] | IC50 (Trypanosoma cruzi [6]) [µM] | Ratio (Trypanosoma cruzi [7]) | CC50 at 24 h [8] [µM] |
| --- | --- | --- | --- | --- | --- | --- | --- | --- | --- |
| c1ccc(-c2csc(N/N=C3\CCc4ccccc43)n2)cc1 | 19 | > 500 | Non-toxic |  |  |  |  |  |  |
| COc1cc2c(cc1OC)/C(=N/Nc1nc(-c3ccccc3)cs1)CC2 | 10.1 | 195 | Non-toxic |  |  |  |  |  |  |
| Cc1ccc2c(c1)CC/C2=N\Nc1nc(-c2ccc(Cl)cc2)cs1 | 7.15 | 372 | Non-toxic |  |  |  |  |  |  |
| Cc1cccc2c1CC/C2=N\Nc1nc(-c2ccccc2)cs1 | 7.08 | 48.9 | Non-toxic | 0 | 0 | 3 | 0.68 |  |  |
| Cc1ccc2c(c1)/C(=N/Nc1nc(-c3ccccc3)cs1)CC2 | 4.27 | 22.7 | Non-toxic | 0 | 0 | 3 | 3.96 |  |  |
| COc1cc2c(cc1OC)/C(=N/Nc1nc(-c3ccc(C)cc3)cs1)CC2 | > 15 | 69.6 | Non-toxic | 0 | 0 | 0 | 7.72 |  |  |
| Cc1ccc(-c2csc(N/N=C3\CCc4c(C)cccc43)n2)cc1 | 4.36 | 17.2 | Non-toxic | 2 | 0 | 4 | 0.72 | 2.92 |  |
| Cc1ccc2c(c1)/C(=N/Nc1nc(-c3ccc(Cl)cc3)cs1)CC2 | 8.59 | 61.1 | Non-toxic |  |  |  |  |  |  |
| Cc1ccc2c(c1)CC/C2=N\Nc1nc(-c2ccccc2)cs1 | 4.69 | 172 | Non-toxic |  |  |  |  |  |  |
| CC(C)C[C@H](NC(=O)[C@H]1O[C@@H]1C(=O)O)C(=O)NCCCCN=C(N)N |  |  |  |  |  | 62 |  |  |  |
| CN(C/C=C/C#CC(C)(C)C)Cc1cccc2ccccc12 [TERBINAFINE] |  |  |  |  |  |  |  | 1.54 |  |
| O=[N+]([O-])c1cccc2c1CC/C2=N\Nc1nc(-c2ccc(Cl)cc2)cs1 | 17.1 | 597 | Non-toxic |  |  |  |  |  |  |
| Cc1cccc2c1CC/C2=N\Nc1nc(-c2ccc(Cl)cc2)cs1 | 4.53 | 20 | Non-toxic | 0 | 3 | 3 | 0.09 | 1.25 |  |
| COc1cccc2c1CC/C2=N\Nc1nc(-c2ccc(Cl)cc2)cs1 | 11.8 | 19.7 | Non-toxic | 0 | 0 | 0 | 0.84 |  |  |
| Cc1ccc(-c2csc(N/N=C3\CCc4ccc(C)cc43)n2)cc1 | 4.08 | 49.5 | Non-toxic | 0 | 0 | 3 | 0.27 | 0.8 |  |
| Cc1ccc(-c2csc(N/N=C3\CCc4cc(C)ccc43)n2)cc1 | 5.24 | 87 | Non-toxic | 0 | 0 | 0 | 1.35 |  |  |
| Cc1ccc(-c2csc(N/N=C3\CCc4ccccc43)n2)cc1 | > 15 | > 500 | Non-toxic | 5 | 5 | 8 |  | 0.76 |  |
| O=C(Cn1ccnc1[N+](=O)[O-])NCc1ccccc1 [BENZNIDAZOLE] | 5.39 | 30.3 |  |  |  |  |  |  | 82.8 |
| COc1cc2c(cc1OC)/C(=N/Nc1nc(-c3ccc(Cl)cc3)cs1)CC2 | 7.17 | 404 | Non-toxic |  |  |  |  |  |  |
| Clc1ccc(-c2csc(N/N=C3\CCc4ccccc43)n2)cc1 | 8.62 | 308 | Non-toxic |  |  |  |  |  |  |
